From the RNAGym collection of RNA variant scans (doi:10.1002/anie.201605470)

B1: Osa-1-4 twister ribozyme (parent)
chain: CCGCCUAACACUGCCAAUGCCGGUCCCAAGCCCGGAUAAAAGUGGAGGGGGCGG

Variants of: B1
Assay: self-cleavage, relative activity (ratio to wild type); higher = more cleavage; co-transcriptional
Summary of the method: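 A DNA template encoding a 54-nucleotide twister ribozyme from Oryza sativa was made so that each of the 48 positions downstream of the cleavage site carried 97 % wild-type base and 1 % of each other base. Transcription in vitro ran for 2 h at 37 °C, during which the ribozyme could cleave itself. Reverse transcription used a template-switching oligonucleotide, and the products were PCR-amplified and deep-sequenced. Each read was scored as cleaved or uncleaved by whether upstream sequence was present, and relative activity is the fraction cleaved normalised to wild type.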

| Variant | self-cleavage |
| --- | --- |
| A39U U37C | 1 |
| A39U U37G | 1.02 |
| A39U U43A | 0.43 |
| A39U U43C | 0.12 |
| A39U U43G | 0.18 |
| A40C | 0.09 |
| A40C A7C | 0.02 |
| A40C A7G | 0.06 |
| A40C A7U | 0.02 |
| A40C A8C | 0.04 |
| A40C A8G | 0.05 |
| A40C A8U | 0.04 |
| A40C A41C | 0.28 |
| A40C A41G | 0.1 |
| A40C A41U | 0.42 |
| A40C A46C | 0.04 |
| A40C A46G | 0.02 |
| A40C A46U | 0.03 |
| A40C C9A | 0.02 |
| A40C C9G | 0.07 |
| A40C C9U | 0.05 |
| A40C C11A | 0.05 |
| A40C C11G | 0.03 |
| A40C C11U | 0.07 |

| Variant | self-cleavage |
| --- | --- |
| A40C C14A | 0.04 |
| A40C C14G | 0.03 |
| A40C C14U | 0.05 |
| A40C C15A | 0.05 |
| A40C C15G | 0.04 |
| A40C C15U | 0.05 |
| A40C C20A | 0.09 |
| A40C C20G | 0.04 |
| A40C C20U | 0.08 |
| A40C C21A | 0.07 |
| A40C C21G | 0.02 |
| A40C C21U | 0.09 |
| A40C C25A | 0.03 |
| A40C C25G | 0.03 |
| A40C C25U | 0.04 |
| A40C C26A | 0.02 |
| A40C C26G | 0.02 |
| A40C C26U | 0.04 |
| A40C C27A | 0.05 |
| A40C C27G | 0.02 |
| A40C C27U | 0.03 |
| A40C C31A | 0.02 |
| A40C C31G | 0.02 |
| A40C C31U | 0.06 |

| Variant | self-cleavage |
| --- | --- |
| A40C C32A | 0.04 |
| A40C C32G | 0.03 |
| A40C C32U | 0.03 |
| A40C C33A | 0.05 |
| A40C C33G | 0.02 |
| A40C C33U | 0.04 |
| A40C C52A | 0.11 |
| A40C C52G | 0.09 |
| A40C C52U | 0.1 |
| A40C G13A | 0.03 |
| A40C G13C | 0.01 |
| A40C G13U | 0.01 |
| A40C G19A | 0.07 |
| A40C G19C | 0.02 |
| A40C G19U | 0.04 |
| A40C G22A | 0.09 |
| A40C G22C | 0.02 |
| A40C G22U | 0.07 |
| A40C G23A | 0.06 |
| A40C G23C | 0.02 |
| A40C G23U | 0.02 |
| A40C G30A | 0.02 |
| A40C G30C | 0.02 |
| A40C G30U | 0.01 |

| Variant | self-cleavage |
| --- | --- |
| A40C G34A | 0.06 |
| A40C G34C | 0.06 |
| A40C G34U | 0.05 |
| A40C G35A | 0.08 |
| A40C G35C | 0.05 |
| A40C G35U | 0.08 |
| A40C G42A | 0.07 |
| A40C G42C | 0.06 |
| A40C G42U | 0.03 |
| A40C G44A | 0.09 |
| A40C G44C | 0.09 |
| A40C G44U | 0.06 |
| A40C G45A | 0.04 |
| A40C G45C | 0.03 |
| A40C G45U | 0.03 |
| A40C G47A | 0.05 |
| A40C G47C | 0.03 |
| A40C G47U | 0.04 |
| A40C G48A | 0.02 |
| A40C G48C | 0.02 |
| A40C G48U | 0.03 |
| A40C G49A | 0.04 |
| A40C G49C | 0.02 |
| A40C G49U | 0.03 |

| Variant | self-cleavage |
| --- | --- |
| A40C G50A | 0.08 |
| A40C G50C | 0.07 |
| A40C G50U | 0.07 |
| A40C G51A | 0.06 |
| A40C G51C | 0.04 |
| A40C G51U | 0.06 |
| A40C G53A | 0.09 |
| A40C G53C | 0.04 |
| A40C G53U | 0.05 |
| A40C G54A | 0.09 |
| A40C G54C | 0.07 |
| A40C G54U | 0.12 |
| A40C U12A | 0.5 |
| A40C U12C | 0.07 |
| A40C U12G | 0.47 |
| A40C U18A | 0.07 |
| A40C U18C | 0.08 |
| A40C U18G | 0.09 |
| A40C U24A | 0.04 |
| A40C U24C | 0.03 |
| A40C U24G | 0.01 |
| A40C U37A | 0.07 |
| A40C U37C | 0.07 |
| A40C U37G | 0.12 |

| Variant | self-cleavage |
| --- | --- |
| A40C U43A | 0.07 |
| A40C U43C | 0.07 |
| A40C U43G | 0.07 |
| A40G | 0.91 |
| A40G A7C | 0.05 |
| A40G A7G | 0.35 |
| A40G A7U | 0.08 |
| A40G A8C | 0.06 |
| A40G A8G | 0.18 |
| A40G A8U | 0.11 |
| A40G A41C | 0.41 |
| A40G A41G | 0.22 |
| A40G A41U | 0.91 |
| A40G A46C | 0.06 |
| A40G A46G | 0.05 |
| A40G A46U | 0.08 |
| A40G C9A | 0.09 |
| A40G C9G | 0.18 |
| A40G C9U | 0.23 |
| A40G C11A | 0.14 |
| A40G C11G | 0.13 |
| A40G C11U | 0.32 |
| A40G C14A | 0.4 |
| A40G C14G | 0.11 |

| Variant | self-cleavage |
| --- | --- |
| A40G C14U | 0.2 |
| A40G C15A | 0.13 |
| A40G C15G | 0.14 |
| A40G C15U | 0.13 |
| A40G C20A | 0.78 |
| A40G C20G | 0.1 |
| A40G C20U | 0.91 |
| A40G C21A | 0.25 |
| A40G C21G | 0.08 |
| A40G C21U | 0.79 |
| A40G C25A | 0.06 |
| A40G C25G | 0.06 |
| A40G C25U | 0.14 |
| A40G C26A | 0.05 |
| A40G C26G | 0.14 |
| A40G C26U | 0.13 |
| A40G C27A | 0.11 |
| A40G C27G | 0.09 |
| A40G C27U | 0.11 |
| A40G C31A | 0.03 |
| A40G C31G | 0.08 |
| A40G C31U | 0.16 |
| A40G C32A | 0.06 |
